Measurements: ChEMBL document CHEMBL4819088, “Synthesis and in vivo screening of isosteviol derivatives as new cardioprotective agents” (2021)
Calls of active or inactive are those of the source. The rule behind the calls is not given here.

Legend:
[1] = species on record: Danio rerio; assay: Prevention of doxorubicin-induced Zebrafish mortality assessed as survival rate at 40 uM incubated for 48 hrs by inverted fluorescence microscopy (reference value: 52%); assay type: functional
[2] = species on record: Danio rerio; assay: Prevention of doxorubicin-induced Zebrafish mortality assessed as survival rate at 5 uM incubated for 48 hrs by inverted fluorescence microscopy (reference value: 52%); assay type: functional
[3] = species on record: Danio rerio; assay: Prevention of doxorubicin-induced Zebrafish mortality assessed as survival rate at 15 uM incubated for 48 hrs by inverted fluorescence microscopy (reference value: 52%); assay type: functional
[4] = species on record: Danio rerio; assay: Cardioprotective activity in (cmlc2:GFP) transgenic Zebrafish assessed as prevention of doxorubicin-induced heart shape change measured after 48 hrs; assay type: functional, organism-based
[5] = species on record: Danio rerio; assay: Cardioprotective activity against doxorubicin-induced (cmlc2:GFP) transgenic Zebrafish assessed as protection of heart function loss measured after 48 hrs; assay type: functional, organism-based; settings: dose 20-60 µM
In short: (§1)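 Tg(cmlc2:GFP) embryos, 24 hpf, 20 per well, exposed to DOX (80 μM) with or without test compound at its optimum concentration for 48 h. At 72 hpf, heart rate, fractional shortening, stroke volume and cardiac output were derived from fluorescence imaging of atrium and ventricle. Mean ± S.D., n = 4.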

[6] = test system: Danio rerio; assay: Cardioprotective activity in (cmlc2:GFP) transgenic Zebrafish assessed as reduction in doxorubicin-induced cardiac edema measured after 48 hrs; assay type: functional, organism-based
[7] = species on record: Danio rerio; assay: Cardioprotective activity in (cmlc2:GFP) transgenic Zebrafish assessed as reduction in doxorubicin-induced cardiac impairment measured after 48 hrs; assay type: functional, organism-based; in short: as §1
[8] = species on record: Danio rerio; assay: Cardioprotective activity against doxorubicin-induced (cmlc2:GFP) transgenic Zebrafish assessed as protection of heart measured after 48 hrs; assay type: functional, organism-based; settings: dose 20-60 µM; in short: as §1
[9] = test system: H9c2; assay: Cardioprotective activity against rat H9c2 cells assessed as inhibition of doxorubicin-induced mitochondrial membrane potential loss incubated for 48 hrs by JC1 staining based confocal microscopy; settings: dose 1-10 µM
[10] = test system: H9c2; assay: Cardioprotective activity against doxorubicin-induced rat H9c2 cells assessed as protection of cell damage measured after 48 hrs by CCK8 assay; assay type: functional, cell-based; settings: dose 0.5-12.5 µM
In short: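 H9c2 cells grown in DMEM with 10% FBS and penicillin/streptomycin at 37 °C, 5% CO2, used at 70% confluence. Exposed to DOX (10 μM) with or without test compound (0.5–12.5 μM) for 48 h. CCK-8 (0.5 mg/mL) then added for 4 h to read viability.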

[11] = species on record: Danio rerio; assay: Cardioprotective activity against Zebrafish assessed as reduction in doxorubicin-induced increase in natriuretic peptide mRNA level by qRT-PCR analysis; assay type: functional, organism-based; settings: dose 20-40 µM
In short: (§2)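 Zebrafish embryos, either controls or exposed to doxorubicin with or without test compound. ANP and cTnT mRNA levels measured relative to control. Mean ± S.D., n = 4.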

[12] = species on record: Danio rerio; assay: Prevention of doxorubicin-induced Zebrafish mortality assessed as increase in survival rate incubated for 48 hrs by inverted fluorescence microscopy; assay type: functional, organism-based; settings: dose 5-40 µM
In short: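 Wild-type embryos, 24 hpf, 20 per well in 1 mL egg water, exposed to DOX (100 μM) with or without test compound (5, 15, 40 μM) for 48 h. Survival scored at 96 hpf by inverted fluorescence microscopy; no motion on touch, or loss of atrial and ventricular contractility, counted as dead. Mean ± S.D., n = 4.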

[13] = test system: H9c2; assay: Cardioprotective activity against rat H9c2 cells assessed as inhibition of doxorubicin-induced ROS production preincubated for 48 hrs followed by loading with DCFDA dye for 40 mins by DCF-DA probe based fluorescence assay; assay type: functional, cell-based; settings: dose 1-10 µM
In short: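 H9c2 cells exposed for 48 h with or without test compound, then loaded with DCFH-DA (5 μM final, in DMEM) for 40 min at 37 °C. Cells washed three times with PBS; DCF fluorescence read by confocal microscopy as the ROS level. Mean ± S.D., n = 3.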

[14] = species on record: Danio rerio; assay: Cardioprotective activity against Zebrafish assessed as reduction in doxorubicin-induced increase in Cardiac troponin T mRNA level by qRT-PCR analysis; assay type: functional, organism-based; settings: dose 20-40 µM; in short: as §2

SMILES | Activity [1] | Activity [2] [%] | Activity [3] | also measured
CC(=O)OC[C@@H]1[C@@H](O)[C@@]2(C)CC[C@H]3[C@]4(C)CCC[C@@](C)(C(=O)O)[C@H]4CC[C@@]13C2 | inactive |  |  | 
COc1ccc(C(=O)OC[C@@H]2[C@@H](O)[C@@]3(C)CC[C@H]4[C@]5(C)CCC[C@@](C)(N)[C@H]5CC[C@@]24C3)c(OC)c1OC | Active |  |  | 
Cc1ccc(S(=O)(=O)OC[C@@H]2C(=O)[C@@]3(C)CC[C@H]4[C@]5(C)CCC[C@@](C)(C(=O)O)[C@H]5CC[C@@]24C3)cc1 | 60% | 60 | 60% | 
C[C@@]12CC[C@@H]3[C@@](CC[C@H]4[C@@]3(C)CCC[C@@]4(C)C(=O)O)(CC1=O)C2 [ISOSTEVIOL] | inactive | 57 | inactive | Activity [4]: Dose-Dependent Effect; Activity [5]: Dose-Dependent Effect; Activity [6]: Dose-Dependent Effect; Activity [7]: Dose-Dependent Effect; Activity [8]: Dose-Dependent Effect
C[C@]12CC[C@H]3[C@]4(C)CCC[C@@](C)(C(=O)O)[C@H]4CC[C@@]3(C1)[C@H](COC(=O)C1CCCCC1)[C@H]2O | inactive |  |  | 
C[C@]12CC[C@H]3[C@]4(C)CCC[C@@](C)(N)[C@H]4CC[C@@]3(C1)[C@H](CO)[C@H]2O | inactive |  |  | 
COc1ccc(COC(=O)[C@]2(C)CCC[C@@]3(C)[C@@H]4CC[C@@]5(C)C[C@]4(CC[C@@H]32)CC5=O)cc1 |  |  | 60% | 
COc1ccc(C(=O)OC[C@@H]2[C@@H](O)[C@@]3(C)CC[C@H]4[C@]5(C)CCC[C@@](C)(N)[C@H]5CC[C@@]24C3)cc1 | Active |  |  | 
COc1ccc(C(=O)OC[C@@H]2[C@@H](O)[C@@]3(C)CC[C@H]4[C@]5(C)CCC[C@@](C)(C(=O)O)[C@H]5CC[C@@]24C3)cc1 | >70% |  |  | 
COc1cc(C(=O)OC[C@@H]2[C@@H](O)[C@@]3(C)CC[C@H]4[C@]5(C)CCC[C@@](C)(N)[C@H]5CC[C@@]24C3)cc(OC)c1OC | Active |  |  | 
COc1ccc(C(=O)OC[C@@H]2C(=O)[C@@]3(C)CC[C@H]4[C@]5(C)CCC[C@@](C)(N)[C@H]5CC[C@@]24C3)c(OC)c1OC | 98% |  |  | Activity [9]: Dose-Dependent Effect; Activity [10]: Dose-Dependent Effect; Activity [4]: Dose-Dependent Effect; Activity [5]: Dose-Dependent Effect; Activity [11]: Dose-Dependent Effect; Activity [6]: Dose-Dependent Effect; Activity [7]: Dose-Dependent Effect; Activity [12]: Dose-Dependent Effect; Activity [8]: Dose-Dependent Effect; Activity [13]: Dose-Dependent Effect; Activity [14]: Dose-Dependent Effect
COc1ccc(C(=O)OC[C@@H]2C(=O)[C@@]3(C)CC[C@H]4[C@]5(C)CCC[C@@](C)(C(=O)O)[C@H]5CC[C@@]24C3)c(OC)c1OC | 77% | 77 | 77% | Activity [4]: Dose-Dependent Effect; Activity [5]: Dose-Dependent Effect; Activity [6]: Dose-Dependent Effect; Activity [7]: Dose-Dependent Effect; Activity [12]: Dose-Dependent Effect; Activity [8]: Dose-Dependent Effect
C[C@@H]1CC(=O)NN=C1c1ccc(NN=C(C#N)C#N)cc1 [LEVOSIMENDAN] | 74% | 58 | 69% | Activity [12]: Dose-Dependent Effect
C[C@]12CC[C@H]3[C@]4(C)CCC[C@@](C)(N)[C@H]4CC[C@@]3(C1)[C@H](COC(=O)c1cccnc1)[C@H]2O | Active |  |  | 
C[C@]12CC[C@H]3[C@]4(C)CCC[C@@](C)(C(=O)O)[C@H]4CC[C@@]3(C1)[C@H](CO)[C@H]2O | 60% | 60 | 60% | 
COc1ccc(C(=O)OC[C@@H]2C(=O)[C@@]3(C)CC[C@H]4[C@]5(C)CCC[C@@](C)(C(=O)O)[C@H]5CC[C@@]24C3)cc1OC | Active |  |  | Activity ([1]; record 2): >70%
C=C1C(=O)[C@@]2(C)CC[C@@H]3[C@]1(CC[C@H]1[C@@]3(C)CCC[C@@]1(C)C(=O)O)C2 | 26% | 50 | 38% | 
COc1cc(C(=O)OC[C@@H]2C(=O)[C@@]3(C)CC[C@H]4[C@]5(C)CCC[C@@](C)(C(=O)O)[C@H]5CC[C@@]24C3)cc(OC)c1OC | 68% | 68 | 68% | Activity [4]: Dose-Dependent Effect; Activity [5]: Dose-Dependent Effect; Activity [6]: Dose-Dependent Effect; Activity [7]: Dose-Dependent Effect; Activity [12]: Dose-Dependent Effect; Activity [8]: Dose-Dependent Effect
COc1ccc(C(=O)OC[C@@H]2[C@@H](O)[C@@]3(C)CC[C@H]4[C@]5(C)CCC[C@@](C)(C(=O)O)[C@H]5CC[C@@]24C3)cc1OC | >70% |  |  | 
COc1ccc(CC(=O)OC[C@@H]2[C@@H](O)[C@@]3(C)CC[C@H]4[C@]5(C)CCC[C@@](C)(C(=O)O)[C@H]5CC[C@@]24C3)cc1 | >70% |  |  | 
COc1cccc(C(=O)OC[C@@H]2C(=O)[C@@]3(C)CC[C@H]4[C@]5(C)CCC[C@@](C)(C(=O)O)[C@H]5CC[C@@]24C3)c1OC | 70% |  |  | 
COc1cc(C(=O)OC[C@@H]2C(=O)[C@@]3(C)CC[C@H]4[C@]5(C)CCC[C@@](C)(N)[C@H]5CC[C@@]24C3)cc(OC)c1OC | 87% |  |  | Activity [4]: Dose-Dependent Effect; Activity [5]: Dose-Dependent Effect; Activity [6]: Dose-Dependent Effect; Activity [7]: Dose-Dependent Effect; Activity [12]: Dose-Dependent Effect; Activity [8]: Dose-Dependent Effect
C[C@]12CC[C@H]3[C@]4(C)CCC[C@@](C)(C(=O)O)[C@H]4CC[C@@]3(C1)[C@H](COC(=O)C1CCCCC1)C2=O | inactive |  |  | 
C[C@@]12CC[C@@H]3[C@@](CC[C@H]4[C@@]3(C)CCC[C@@]4(C)N)(CC1=O)C2 |  | 85 |  | Activity [4]: Dose-Dependent Effect; Activity [5]: Dose-Dependent Effect; Activity [6]: Dose-Dependent Effect; Activity [7]: Dose-Dependent Effect; Activity [12]: Dose-Dependent Effect; Activity [8]: Dose-Dependent Effect
COC(=O)[C@]1(C)CCC[C@@]2(C)[C@@H]3CC[C@@]4(C)C[C@]3(CC[C@@H]21)CC4=O | 60% |  |  | 
C[C@@]12CC[C@@H]3[C@@](CC[C@H]4[C@@]3(C)CCC[C@@]4(C)C(=O)OCc3ccccc3)(CC1=O)C2 |  | 60 |  | 
CC(=O)OC[C@@H]1C(=O)[C@@]2(C)CC[C@H]3[C@]4(C)CCC[C@@](C)(C(=O)O)[C@H]4CC[C@@]13C2 | inactive |  |  | 
Cc1ccc(S(=O)(=O)OC[C@@H]2[C@@H](O)[C@@]3(C)CC[C@H]4[C@]5(C)CCC[C@@](C)(C(=O)O)[C@H]5CC[C@@]24C3)cc1 | 60% | 60 | 60% | 
COc1cccc(C(=O)OC[C@@H]2[C@@H](O)[C@@]3(C)CC[C@H]4[C@]5(C)CCC[C@@](C)(N)[C@H]5CC[C@@]24C3)c1OC | Active |  |  | 
